Results on ten molecules are retold here after ChEMBL document CHEMBL1149243, “Lactams as EP4 prostanoid receptor agonists. 3. Discovery of N-ethylbenzoic acid 2-pyrrolidinones as subtype selective agents” (J Med Chem, 2004).

Series [1] can be described thus: Volume of distribution in Wistar Han rat at 1 mg/kg, iv. The class given is ADME, organism-based. Also noted: dose 1 mg/kg, route intravenous. Conditions: in vivo, read-out: Vbeta. The essentials: (§1)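 Single i.v. dose of 1.0 mg/kg lactam; parent compound in plasma quantified by LC-MS/MS with detection down to 0.1 ng/mL. Reported values are averages after i.v. dosing.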

The target of series [2] is T1, Prostaglandin E2 receptor EP1 subtype (Homo sapiens, UniProt P34995).
T1 sequence (P34995 whole entry): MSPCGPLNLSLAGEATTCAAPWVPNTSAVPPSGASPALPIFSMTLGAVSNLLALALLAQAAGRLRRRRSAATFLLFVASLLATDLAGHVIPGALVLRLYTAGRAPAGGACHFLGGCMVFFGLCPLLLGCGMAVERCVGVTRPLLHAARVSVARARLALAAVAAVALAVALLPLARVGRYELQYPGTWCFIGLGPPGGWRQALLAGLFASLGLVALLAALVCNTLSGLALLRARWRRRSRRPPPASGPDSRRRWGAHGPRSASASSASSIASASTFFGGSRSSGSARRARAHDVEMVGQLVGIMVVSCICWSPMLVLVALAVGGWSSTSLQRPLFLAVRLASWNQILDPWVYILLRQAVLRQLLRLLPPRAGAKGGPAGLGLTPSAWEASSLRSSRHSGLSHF
As to the kind of experiment: Binding affinity to human EP1 receptor.

Series [3] addresses T2, Prostaglandin E2 receptor EP3 subtype (Homo sapiens, UniProt P43115).
T2 sequence (P43115 whole entry): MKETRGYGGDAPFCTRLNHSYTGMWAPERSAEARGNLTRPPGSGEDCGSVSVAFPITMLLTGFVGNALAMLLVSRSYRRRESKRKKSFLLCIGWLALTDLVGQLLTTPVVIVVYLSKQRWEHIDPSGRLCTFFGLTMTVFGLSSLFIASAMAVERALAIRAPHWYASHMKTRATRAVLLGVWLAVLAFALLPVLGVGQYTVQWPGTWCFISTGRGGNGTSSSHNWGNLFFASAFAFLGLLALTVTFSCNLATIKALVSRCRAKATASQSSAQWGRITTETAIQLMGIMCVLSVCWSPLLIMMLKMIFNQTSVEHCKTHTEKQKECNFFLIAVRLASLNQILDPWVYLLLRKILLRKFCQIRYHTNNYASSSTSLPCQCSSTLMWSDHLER
As to the kind of experiment: Binding affinity to human EP3 receptor.

Series [4] addresses T3, Prostaglandin E2 receptor EP4 subtype (Homo sapiens, UniProt P35408). As to the kind of experiment: Functional activity at human EP4 receptor.
The target in series [5] is T3, Prostaglandin E2 receptor EP4 subtype. As to the kind of experiment: Binding affinity to human EP4 receptor.
Series [6] can be described thus: Clearance in Wistar Han rat at 1 mg/kg, iv. Type of series: ADME, organism-based. Also noted: dose 1 mg/kg, route intravenous. The conditions noted are these: in vivo. The method in brief: as §1
Series [7] can be described thus: Half life in Wistar Han rat at 1 mg/kg, iv. Type of series: ADME, organism-based. Also noted: dose 1 mg/kg, route intravenous. Conditions: in vivo. The method in brief: as §1
Series [8] deals with Prostaglandin E2 receptor EP2 subtype (Homo sapiens, UniProt P43116). As to the kind of experiment: Binding affinity to human EP2 receptor.
Prostaglandin E2 receptor EP2 subtype, sequence (P43116 whole entry): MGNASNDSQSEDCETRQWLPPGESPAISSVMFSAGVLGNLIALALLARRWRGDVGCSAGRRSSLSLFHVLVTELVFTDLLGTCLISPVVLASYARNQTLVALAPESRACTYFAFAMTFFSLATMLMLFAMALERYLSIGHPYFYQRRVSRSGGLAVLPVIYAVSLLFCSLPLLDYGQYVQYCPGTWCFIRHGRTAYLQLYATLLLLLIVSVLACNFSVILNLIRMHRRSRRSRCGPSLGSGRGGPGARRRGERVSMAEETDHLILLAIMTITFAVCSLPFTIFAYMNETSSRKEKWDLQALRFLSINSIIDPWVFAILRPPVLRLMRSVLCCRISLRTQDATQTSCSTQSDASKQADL

T3 sequence (P35408 whole entry): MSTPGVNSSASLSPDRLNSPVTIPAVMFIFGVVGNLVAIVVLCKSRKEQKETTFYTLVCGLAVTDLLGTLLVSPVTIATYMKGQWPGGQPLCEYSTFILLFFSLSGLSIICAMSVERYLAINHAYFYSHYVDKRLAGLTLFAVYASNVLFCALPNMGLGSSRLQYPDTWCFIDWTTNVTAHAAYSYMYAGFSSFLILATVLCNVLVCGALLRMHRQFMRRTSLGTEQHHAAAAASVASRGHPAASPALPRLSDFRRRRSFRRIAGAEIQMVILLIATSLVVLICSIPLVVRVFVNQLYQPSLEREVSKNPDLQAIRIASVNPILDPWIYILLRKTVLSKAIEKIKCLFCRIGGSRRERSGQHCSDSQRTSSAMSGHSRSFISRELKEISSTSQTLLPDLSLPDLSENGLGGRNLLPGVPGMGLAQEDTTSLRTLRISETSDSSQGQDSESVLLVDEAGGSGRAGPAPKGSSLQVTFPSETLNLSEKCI

`CCCCC[C@H](O)/C=C/[C@H]1CCC(=O)N1CCCCOCC(=O)O`: in series [1], the Vd is 1.5 L/kg.

As a reminder, the Ki is the dissociation constant of the complex between target and ligand, obtained from inhibition or displacement. Higher therefore signals lower affinity. The EC50 is the concentration at which the effect is half-maximal. `Cc1cc(Cl)ccc1-c1cccc([C@H](O)CC[C@H]2CCC(=O)N2CCc2ccc(C(=O)O)cc2)c1`: the Ki in series [2] is 18000 nM; in series [3] it was 54000 nM. Also, the EC50 in series [4] is reported as 0.04 nM (agonist).

In general, clearance refers to a measure of how efficiently the substance is removed, as volume per time. The low end stands for a low capacity for elimination, the high end for a high capacity for elimination. One may read the half-life as the time needed for the level to fall by half in the phase considered. High values mean slow decline, low ones rapid decline. As for `CCCCC[C@H](O)/C=C/[C@H]1CCC(=O)N1CCc1ccc(C(=O)O)cc1`, the values for the Ki in series [2], in series [3] and in series [5] were above 100000 nM, 11000 nM and 2.9 nM (antagonist), respectively. For the same molecule, in series [4], the concentration for a half-maximal effect (EC50) is 11 nM (agonist). In addition, in series [6], the clearance was 41.7 mL/min/kg. The half-life in series [7] is 46.8 min.

Take `O=C(O)c1ccc(CCN2C(=O)CC[C@@H]2/C=C/[C@@H](O)CCC2CCC2)cc1`: the Ki in series [8] was 75 nM (antagonist); in series [3] it was 79000 nM; in series [5], 1 nM (antagonist). The EC50 in series [4] is recorded as 0.2 nM (agonist).

Take `COCc1cccc(C[C@H](O)/C=C/[C@H]2CCC(=O)N2CCc2ccc(C(=O)O)cc2)c1`: the Ki was 2500 nM (antagonist) in series [8], above 100000 nM in series [3] and 0.7 nM (antagonist) in series [5]. For the same molecule, the EC50 in series [4] is 5.9 nM (agonist).

Turning to `CCCCC[C@H](O)/C=C/[C@H]1CCC(=O)N1CCSCCCC(=O)O`, the figures for the Ki in series [8], in series [3] and in series [5] were 4700 nM (antagonist), 1900 nM (antagonist) and 3.8 nM (antagonist), respectively. The EC50 in series [4] is listed as 17 nM (agonist). Also, the clearance in series [6] was 10.5 mL/min/kg. In series [7], this molecule showed a half-life of 45.6 min.

On to `O=C(O)c1ccc(CCN2C(=O)CC[C@@H]2CC[C@@H](O)CCC2CCC2)cc1`, for which the figures for the Ki in series [8], in series [3] and in series [5] were 220 nM (antagonist), 77000 nM and 18 nM (antagonist), respectively. Besides, the concentration for a half-maximal effect (EC50) in series [4] is recorded as 150 nM (agonist).

Turning to `CCCCC[C@H](O)/C=C/[C@H]1CCC(=O)N1CCc1ccc(C(=O)O)s1`, the Ki in series [8] was 3700 nM (antagonist); in series [3], above 100000 nM; in series [5] it was 6.9 nM (antagonist). Also, the EC50 in series [4] is on record as 12 nM (agonist).

For `CCCCC[C@H](O)CC[C@H]1CCC(=O)N1CCc1ccc(C(=O)O)cc1`, the Ki in series [8] is 35 nM (antagonist); in series [3] it was 90300 nM; in series [5], 17 nM (antagonist). Further, in series [4], the EC50 is given as 130 nM (agonist). Also, the clearance in series [6] was 50 mL/min/kg. The molecule also showed a half-life in series [7] of 210 min. Besides, the Vd in series [1] amounted to 15.3 L/kg.

Take `CCCCC[C@H](O)/C=C/[C@H]1CCC(=O)N1CCCCCCC(=O)O`: the clearance in series [6] is 91.7 mL/min/kg. For the same molecule, the half-life in series [7] was 52.2 min. Also, the Vd in series [1] was found to be 6.9 L/kg.
